Results gathered from unrelated publications.
Protocols differ between the studies behind these lines.
Effect on: cell growth or viability

| SMILES | cell line | method | concentration | time | quantity | value |
| --- | --- | --- | --- | --- | --- | --- |
| CN(C)CCNC(=O)c1ccc(-c2nc3ccc4[nH]ncc4c3c3c2CCCC3)cc1 | ML-2 | – | – | 72 h | GI50 | 0.152 µM |
| O=C(NO)c1ccc(Cn2cnc3c(Nc4ccc(Br)cc4F)ncnc32)cc1 | U-937 | MTT | – | 72 h | IC50 | 2.16 µM |
| COc1cccc2c1cc1c3c(cc4c(c32)OCO4)C(=O)N1C | HuCC-A1 | MTT | – | 75 h | IC50 | 26 µM |
| CC1=CC(=O)c2ccccc2C1=O | HuCC-A1 | MTT | – | – | IC50 | 23 µM |
| CN(C)CCNC(=O)c1ccc(-c2nc3ccc4[nH]ncc4c3c3c2CCCCC3)c(F)c1 | U-937 | – | – | 72 h | GI50 | 1.17 µM |
| CCCCCCCCCCCCCCCCCCOc1ccccc1CC(=O)OCC[N+]1(C)CCCCC1 | NCI-H226 | SRB | 10 µM | – | inhibition | 71.9% |
| Cc1n[nH]c2ccc3nc(-c4ccc(C(=O)NCCN(C)C)cc4)c4c(c3c12)CCCCC4 | U-937 | – | – | 72 h | GI50 | 5.92 µM |
| COc1cccc2c1C(=O)c1c(O)c3c(c(O)c1C2=O)C[C@@](O)(C(=O)CO)C[C@@H]3O[C@H]1C[C@H](N)[C@H](O)[C@H](C)O1 | HuCC-A1 | MTT | – | 48 h | IC50 | 0.86 µM |
| Cc1n[nH]c2ccc3nc(-c4ccc(C(=O)NCCN(C)C)cc4F)c4c(c3c12)CCCCC4 | U-937 | – | – | 72 h | GI50 | 1.64 µM |
| CCCCCCCCCCCCCCCCCCOc1cccc(CC(=O)OCC[N+]2(C)CCCCC2)c1 | NCI-H226 | SRB | 10 µM | – | inhibition | 10.8% |
| COc1cccc2c1C(=O)c1c(O)c3c(c(O)c1C2=O)C[C@@](O)(C(=O)CO)C[C@@H]3O[C@H]1C[C@H](N)[C@H](O)[C@H](C)O1 | HuCC-A1 | MTT | – | 75 h | IC50 | 0.84 µM |
| COc1cccc2c1C(=O)c1c(O)c3c(c(O)c1C2=O)C[C@@](O)(C(=O)CO)C[C@@H]3O[C@H]1C[C@H](N)[C@H](O)[C@H](C)O1 | MINO | – | – | 96 h | IC50 | 0.0117 µM |
| CN(C)CCNC(=O)c1ccc(-c2nc3ccc4[nH]ncc4c3c3c2CCCCC3)cc1 | ML-2 | – | – | 72 h | GI50 | 0.698 µM |
| CCCCCCCCCCCCCCCCCCOc1ccccc1CC(=O)OCC[N+](CC)(CC)CC | NCI-H226 | SRB | 10 µM | – | inhibition | 46.3% |
| Cc1n[nH]c2ccc3nc(-c4ccc(C(=O)NCCN(C)C)cc4F)c4c(c3c12)CCCC4 | U-937 | – | – | 72 h | GI50 | 0.183 µM |
| COc1ccc(Nc2ncnc3c2ncn3Cc2ccc(C(=O)NO)cc2)cc1 | U-937 | MTT | – | 72 h | IC50 | 1.23 µM |
| CCCCCCCCCCCCCCCCCCOCC(COP(=O)([O-])OCC[N+](C)(C)C)OC (stereo not shown) | NCI-H226 | SRB | 10 µM | – | inhibition | 6.1% |
| COc1ccc(Nc2ncnc3c2ncn3Cc2ccc(C(=O)Nc3ccccc3N)cc2)cc1 | U-937 | MTT | – | 72 h | IC50 | 22.8 µM |
| CN1CCC(NC2CCc3[nH]c4c(C(N)=O)ccc(-c5ccccc5Cl)c4c3C2)CC1 (stereo not shown) | MINO | – | – | 96 h | IC50 | 0.0273 µM |
| CN(C)CCNC(=O)c1ccc(-c2nc3ccc4[nH]ncc4c3c3c2CCCC3)c(F)c1 | ML-2 | – | – | 72 h | GI50 | 0.243 µM |
| CCCCCCCCCCCCCCCCCCOc1ccccc1CC(=O)OCC[N+]1(C)CCOCC1 | NCI-H226 | SRB | 10 µM | – | inhibition | 50.2% |
| C=C1C[C@@]23CC[C@H]4[C@@](C)(CCC[C@@]4(C)C(=O)O)[C@@H]2CC[C@@H]1C3 | HuCC-A1 | MTT | – | 75 h | IC50 | 108 µM |
| CCCCCCCCCCCCCCCCCCOc1ccc(CC(=O)OCC[N+](CC)(CC)CC)cc1 | NCI-H226 | SRB | 10 µM | – | inhibition | 16.1% |
| CCc1nc(C(N)=O)c(Nc2ccc(N3CCC(N4CCN(C)CC4)CC3)c(OC)c2)nc1NC1CCOCC1 | U-937 | – | – | 72 h | GI50 | 4.39 µM |
| CCCCCCCCCCCCCCCCCCOc1ccc(CC(=O)OCC[N+](C)(C)C)cc1 | NCI-H226 | SRB | 10 µM | – | inhibition | 4.87% |
| O=C(NO)c1ccc(Cn2cnc3c(Nc4cccc([N+](=O)[O-])c4)ncnc32)cc1 | U-937 | MTT | – | 72 h | IC50 | 1.99 µM |
| CCCCCCCCCCCCCCCCCCOc1cccc(CC(=O)OCCC[N+](C)(C)C)c1 | NCI-H226 | SRB | 10 µM | – | inhibition | 15% |
| Cc1nc(Nc2ncc(C(=O)Nc3c(C)cccc3Cl)s2)cc(N2CC[C@H](O)C2)n1 | SU-DHL-8 | ATP luminescence | – | 72 h | IC50 | > 10 µM |
